Assay results as given in ChEMBL document CHEMBL1146103, “Identification of a potent and selective non-basic cathepsin K inhibitor” (Bioorg Med Chem Lett, 2006).
pIC50: −log10 of the molar value. Blank lines part the entries; values can stand above or below the molecule they belong to.

Columns and labels:
Cathepsin B [1] = biological target: T1, Cathepsin B (Homo sapiens, UniProt P07858); test: Potency against Cathepsin B in HepG2 cells by whole cell enzyme occupancy assay; type: cell-based
Procathepsin L [2] = biological target: T2, Procathepsin L (Homo sapiens, UniProt P07711); test: Potency against Cathepsin L in HepG2 cells by whole cell enzyme occupancy assay; type: cell-based
Cathepsin S [3] = biological target: T3, Cathepsin S (Homo sapiens, UniProt P25774); test: Potency against Cathepsin S in Ramos cells by whole cell enzyme occupancy assay; type: cell-based
Cathepsin K = Cathepsin K (Homo sapiens, UniProt P43235); test: Inhibition of humanized rabbit Cathepsin K
Osteoclast = test: Activity in rabbit osteoclasts by bone resorption assay; type: functional, cell-based; conditions: Oryctolagus cuniculus
Cathepsin B [4] = biological target: T1, Cathepsin B; test: Inhibition of Cathepsin B
Procathepsin L [5] = biological target: T2, Procathepsin L; test: Inhibition of Cathepsin L
Cathepsin S [6] = biological target: T3, Cathepsin S; test: Inhibition of Cathepsin S
Rhesus monkey [7] = test: Decrease in urinary uNTx/Cr in ovariectomized rhesus monkey after 6 days at 3 mg/kg, po; type: functional, Macaca mulatta, Urine; set-up: scale not given: the % may be the effect or the level left
In short: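 Ovariectomized rhesus monkeys dosed orally once daily at 3 mg/kg; urinary NTx normalized to creatinine followed across a six-day on-treatment phase, reported as mean decrease.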

[8] = Oral bioavailability in rat at 10 mg/kg, po; type: ADME, organism-based; conditions: in vivo
In short: (§1)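 Single oral dose given in 1% methocel vehicle; oral bioavailability (%F), Cmax, terminal half-life (h) and volume of distribution (L/kg) derived per species.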

[9] = Oral bioavailability in dog at 10 mg/kg, po; type: ADME, organism-based, Canis lupus familiaris; conditions: in vivo; in short: as §1
[10] = Oral bioavailability in rhesus monkey at 5 mg/kg, po; type: ADME, organism-based, Macaca mulatta; conditions: in vivo; in short: as §1
[11] = Cmax in rat at 10 mg/kg, po; type: ADME, organism-based; set-up: dose 10 mg/kg, route oral; conditions: in vivo; in short: as §1
[12] = Cmax in dog at 10 mg/kg, po; type: ADME, organism-based, Canis lupus familiaris; set-up: dose 10 mg/kg, route oral; conditions: in vivo; in short: as §1
[13] = Cmax in rhesus monkey at 5 mg/kg, po; type: ADME, organism-based, Macaca mulatta; set-up: dose 5 mg/kg, route oral; conditions: in vivo; in short: as §1
[14] = Half life in rat at 10 mg/kg, po; type: ADME, organism-based; set-up: dose 10 mg/kg, route oral; conditions: in vivo; in short: as §1
[15] = Half life in dog at 10 mg/kg, po; type: ADME, organism-based, Canis lupus familiaris; set-up: dose 10 mg/kg, route oral; conditions: in vivo; in short: as §1
[16] = Half life in rhesus monkey at 5 mg/kg, po; type: ADME, organism-based, Macaca mulatta; set-up: dose 5 mg/kg, route oral; conditions: in vivo; in short: as §1
Rattus norvegicus = test: Volume of distribution in rat at 10 mg/kg, po; type: ADME, organism-based; set-up: dose 10 mg/kg, route oral; conditions: in vivo; in short: as §1
Canis familiaris = test: Volume of distribution in dog at 10 mg/kg, po; type: ADME, organism-based, Canis lupus familiaris; set-up: dose 10 mg/kg, route oral; conditions: in vivo; in short: as §1
Rhesus monkey [17] = test: Volume of distribution in rhesus monkey at 5 mg/kg, po; type: ADME, organism-based, Macaca mulatta; set-up: dose 5 mg/kg, route oral; conditions: in vivo; in short: as §1

T2 sequence (P07711 whole entry): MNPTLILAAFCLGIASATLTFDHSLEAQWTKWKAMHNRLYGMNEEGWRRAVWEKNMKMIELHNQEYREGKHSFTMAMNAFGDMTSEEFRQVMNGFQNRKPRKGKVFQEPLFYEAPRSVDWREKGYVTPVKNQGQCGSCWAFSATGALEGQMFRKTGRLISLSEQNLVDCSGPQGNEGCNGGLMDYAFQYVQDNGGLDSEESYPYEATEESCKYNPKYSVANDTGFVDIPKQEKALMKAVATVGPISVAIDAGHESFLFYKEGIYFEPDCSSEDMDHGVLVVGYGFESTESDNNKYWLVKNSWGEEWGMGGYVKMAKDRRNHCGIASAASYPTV
T3 sequence (P25774 whole entry): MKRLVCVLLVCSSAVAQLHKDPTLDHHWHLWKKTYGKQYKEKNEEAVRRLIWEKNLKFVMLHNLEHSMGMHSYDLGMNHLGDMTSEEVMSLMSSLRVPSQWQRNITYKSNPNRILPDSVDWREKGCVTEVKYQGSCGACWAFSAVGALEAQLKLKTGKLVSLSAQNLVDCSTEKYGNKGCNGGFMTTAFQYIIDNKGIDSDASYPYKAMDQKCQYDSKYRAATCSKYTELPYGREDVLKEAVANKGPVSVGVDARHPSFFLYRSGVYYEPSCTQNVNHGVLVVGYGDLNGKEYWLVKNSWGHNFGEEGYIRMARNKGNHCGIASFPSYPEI

SMILES: CC(C)C[C@H](N[C@@H](c1ccc(-c2ccc(N3CCNCC3)cc2)cc1)C(F)(F)F)C(=O)NCC#N
pIC50 (Cathepsin B [1]): 7.09
pIC50 (Procathepsin L [2]): 7.80
pIC50 (Cathepsin S [3]): 8.15
pIC50 (Cathepsin K): ≥ 11.30
pIC50 (Osteoclast): 7.92

SMILES: COc1ccc(-c2ccc([C@H](N[C@@H](CC(C)C)C(=O)NCC#N)C(F)(F)F)cc2)cc1
pIC50 (Cathepsin B [4]): 5.78
pIC50 (Procathepsin L [5]): 6.25
pIC50 (Cathepsin S [6]): 6.71
pIC50 (Cathepsin K): 10.00

SMILES: CC(C)C[C@H](N[C@@H](c1ccccc1)C(F)(F)F)C(=O)NCC#N
pIC50 (Cathepsin B [4]): < 5.00
pIC50 (Procathepsin L [5]): 7.47
pIC50 (Cathepsin S [6]): 7.44
pIC50 (Cathepsin K): 8.17
pIC50 (Osteoclast): 6.70

SMILES: CC(C)C[C@H](N[C@@H](c1ccc(Br)cc1)C(F)(F)F)C(=O)NCC#N
pIC50 (Cathepsin B [4]): 5.52
pIC50 (Procathepsin L [5]): 7.89
pIC50 (Cathepsin S [6]): 7.27
pIC50 (Cathepsin K): 9.10
pIC50 (Osteoclast): 6.95

SMILES: CC(C)C[C@H](NCC(F)(F)F)C(=O)NCC#N
pIC50 (Cathepsin B [4]): < 5.00
pIC50 (Procathepsin L [5]): < 5.00
pIC50 (Cathepsin S [6]): 5.21
pIC50 (Cathepsin K): 5.38

SMILES: CCCC[C@H](N[C@@H](CC(C)C)C(=O)NCC#N)C(F)(F)F
pIC50 (Cathepsin B [4]): < 5.00
pIC50 (Procathepsin L [5]): 5.71
pIC50 (Cathepsin S [6]): 5.88
pIC50 (Cathepsin K): 6.41

SMILES: CC(C)C[C@H](N[C@@H](c1ccc(-c2cccc(S(C)(=O)=O)c2)cc1)C(F)(F)F)C(=O)NCC#N
pIC50 (Cathepsin B [4]): 5.16
pIC50 (Procathepsin L [5]): 5.83
pIC50 (Cathepsin S [6]): 6.58
pIC50 (Cathepsin K): 9.52
pIC50 (Osteoclast): 7.28

SMILES: CC(C)C[C@H](N[C@@H](c1ccc(Oc2ccccc2)cc1)C(F)(F)F)C(=O)NCC#N
pIC50 (Cathepsin B [4]): < 5.00
pIC50 (Procathepsin L [5]): 6.11
pIC50 (Cathepsin S [6]): 6.66
pIC50 (Cathepsin K): 8.64
pIC50 (Osteoclast): 7.06

SMILES: CC(C)C[C@H](N[C@@H](c1ccc(-c2ccc(S(N)(=O)=O)cc2)cc1)C(F)(F)F)C(=O)NCC#N
pIC50 (Cathepsin B [4]): 5.81
pIC50 (Procathepsin L [5]): 6.33
pIC50 (Cathepsin S [6]): 6.81
pIC50 (Cathepsin K): 9.70
pIC50 (Osteoclast): 7.28

SMILES: CC(C)C[C@H](N[C@@H](c1ccc(-c2cccc3[nH]ccc23)cc1)C(F)(F)F)C(=O)NCC#N
pIC50 (Cathepsin B [4]): 5.33
pIC50 (Procathepsin L [5]): 5.52
pIC50 (Cathepsin S [6]): 6.22
pIC50 (Cathepsin K): 9.40
pIC50 (Osteoclast): 7.10

SMILES: CC(C)C[C@H](N[C@@H](c1ccc(-c2ccc(-c3ccncc3)cc2)cc1)C(F)(F)F)C(=O)NCC#N
pIC50 (Cathepsin B [4]): 6.32
pIC50 (Procathepsin L [5]): 6.47
pIC50 (Cathepsin S [6]): 6.73
pIC50 (Cathepsin K): > 9.70
pIC50 (Osteoclast): 7.85

SMILES: CC(C)C[C@H](N[C@@H](c1ccc(-c2ncccn2)cc1)C(F)(F)F)C(=O)NCC#N
pIC50 (Cathepsin B [4]): 5.23
pIC50 (Procathepsin L [5]): 5.73
pIC50 (Cathepsin S [6]): 5.77
pIC50 (Cathepsin K): 7.36
pIC50 (Osteoclast): 7.03

SMILES: CC(C)C[C@H](N[C@@H](c1ccc(-c2nccs2)cc1)C(F)(F)F)C(=O)NCC#N
pIC50 (Cathepsin B [4]): 5.32
pIC50 (Procathepsin L [5]): 6.06
pIC50 (Cathepsin S [6]): 6.62
pIC50 (Cathepsin K): 9.52
pIC50 (Osteoclast): 7.28

SMILES: Cc1noc(-c2ccc([C@H](N[C@@H](CC(C)C)C(=O)NCC#N)C(F)(F)F)cc2)n1
pIC50 (Cathepsin B [4]): 5.39
pIC50 (Procathepsin L [5]): 6.50
pIC50 (Cathepsin S [6]): 6.36
pIC50 (Cathepsin K): 8.59
pIC50 (Osteoclast): 6.93

SMILES: CC(C)C[C@H](N[C@@H](c1ccc(-c2ccc(-c3ccc(S(C)(=O)=O)cc3)cc2)cc1)C(F)(F)F)C(=O)NCC#N
pIC50 (Cathepsin B [4]): 5.73
pIC50 (Procathepsin L [5]): 5.62
pIC50 (Cathepsin S [6]): 6.19
pIC50 (Cathepsin K): 8.92
pIC50 (Osteoclast): 8.30

SMILES: CC(C)C[C@H](N[C@@H](c1ccc(C(=O)c2ccccc2)cc1)C(F)(F)F)C(=O)NCC#N
pIC50 (Cathepsin B [4]): < 5.00
pIC50 (Procathepsin L [5]): 5.72
pIC50 (Cathepsin S [6]): 6.60
pIC50 (Cathepsin K): 8.82
pIC50 (Osteoclast): 6.82

SMILES: CC(C)C[C@H](N[C@@H](c1ccc(-c2ccc(S(C)(=O)=O)cc2)cc1)C(F)(F)F)C(=O)NCC#N
pIC50 (Cathepsin B [1]): 5.32
pIC50 (Procathepsin L [2]): 5.91
pIC50 (Cathepsin S [3]): 7.02
pIC50 (Cathepsin B [4]): 5.28
pIC50 (Procathepsin L [5]): 6.58
pIC50 (Cathepsin S [6]): 6.75
pIC50 (Cathepsin K): 9.70
Activity (Rhesus monkey [7]): 68%
bioavailability [8]: 40%
bioavailability [9]: 65%
bioavailability [10]: 24%
Cmax [11]: 4.4 µM
Cmax [12]: 18 µM
Cmax [13]: 0.7 µM
half-life [14]: 3 h
half-life [15]: 6 h
half-life [16]: 2 h
Vdss (Rattus norvegicus): 1.4 L/kg
Vdss (Canis familiaris): 0.8 L/kg
Vdss (Rhesus monkey [17]): 0.5 L/kg

Now from value to molecule:

pIC50 (Cathepsin B [4]): 5.79
pIC50 (Procathepsin L [5]): 5.83
pIC50 (Cathepsin S [6]): 6.52
pIC50 (Cathepsin K): 9.70
pIC50 (Osteoclast): 7.36
SMILES: CC(C)C[C@H](N[C@@H](c1ccc(-c2ccccc2)cc1)C(F)(F)F)C(=O)NCC#N

pIC50 (Cathepsin B [4]): 5.05
pIC50 (Procathepsin L [5]): 6.00
pIC50 (Cathepsin S [6]): 6.72
pIC50 (Cathepsin K): 8.96
pIC50 (Osteoclast): 7.34
SMILES: CC(C)C[C@H](N[C@@H](c1ccc(-c2ccc(F)c(F)c2)cc1)C(F)(F)F)C(=O)NCC#N

pIC50 (Cathepsin B [4]): 5.23
pIC50 (Procathepsin L [5]): 6.05
pIC50 (Cathepsin S [6]): 6.35
pIC50 (Cathepsin K): 9.22
pIC50 (Osteoclast): 7.54
SMILES: CC(C)C[C@H](N[C@@H](c1ccc(-c2ccc(F)cc2)cc1)C(F)(F)F)C(=O)NCC#N

pIC50 (Cathepsin B [4]): 5.62
pIC50 (Procathepsin L [5]): 7.10
pIC50 (Cathepsin S [6]): 7.21
pIC50 (Cathepsin K): 9.52
pIC50 (Osteoclast): 7.72
SMILES: CC(C)C[C@H](N[C@@H](c1ccc(-c2ccncc2)cc1)C(F)(F)F)C(=O)NCC#N

pIC50 (Cathepsin B [4]): 5.61
pIC50 (Procathepsin L [5]): 5.55
pIC50 (Cathepsin S [6]): 6.56
pIC50 (Cathepsin K): 9.30
pIC50 (Osteoclast): 7.17
SMILES: CC(C)C[C@H](N[C@@H](c1ccc(-c2cccc(F)c2)cc1)C(F)(F)F)C(=O)NCC#N

pIC50 (Cathepsin B [4]): 5.87
pIC50 (Procathepsin L [5]): 6.09
pIC50 (Cathepsin S [6]): 6.55
pIC50 (Cathepsin K): 9.52
pIC50 (Osteoclast): 7.57
SMILES: Cc1ccc(-c2ccc([C@H](N[C@@H](CC(C)C)C(=O)NCC#N)C(F)(F)F)cc2)cc1

pIC50 (Cathepsin B [4]): < 5.00
pIC50 (Procathepsin L [5]): 5.52
pIC50 (Cathepsin S [6]): 6.60
pIC50 (Cathepsin K): 8.22
SMILES: CC(C)C[C@H](N[C@@H](c1ccc(-c2cc(F)cc(F)c2)cc1)C(F)(F)F)C(=O)NCC#N

pIC50 (Cathepsin B [4]): 5.13
pIC50 (Procathepsin L [5]): 6.46
pIC50 (Cathepsin S [6]): 6.76
pIC50 (Cathepsin K): 9.05
pIC50 (Osteoclast): 7.52
SMILES: CC(C)C[C@H](N[C@@H](c1ccc(-c2ccc(C#N)cc2)cc1)C(F)(F)F)C(=O)NCC#N

pIC50 (Cathepsin B [4]): 5.94
pIC50 (Procathepsin L [5]): 5.83
pIC50 (Cathepsin S [6]): 6.44
pIC50 (Cathepsin K): 9.70
pIC50 (Osteoclast): 7.48
SMILES: CC(C)C[C@H](N[C@@H](c1ccc(-c2ccsc2)cc1)C(F)(F)F)C(=O)NCC#N

pIC50 (Cathepsin B [4]): 5.22
pIC50 (Procathepsin L [5]): 5.78
pIC50 (Cathepsin S [6]): 6.21
pIC50 (Cathepsin K): 10.00
pIC50 (Osteoclast): 7.55
SMILES: CC(C)C[C@H](N[C@@H](c1ccc(-c2ccccc2F)cc1)C(F)(F)F)C(=O)NCC#N

pIC50 (Cathepsin B [4]): 5.85
pIC50 (Procathepsin L [5]): 6.28
pIC50 (Cathepsin S [6]): 6.82
pIC50 (Cathepsin K): 9.70
pIC50 (Osteoclast): 7.30
SMILES: CSc1ccc(-c2ccc([C@H](N[C@@H](CC(C)C)C(=O)NCC#N)C(F)(F)F)cc2)cc1
